Measured values: ChEMBL document CHEMBL1143386, “Prodrugs of perzinfotel with improved oral bioavailability” (J Med Chem, 2009)
One block for each molecule: values may come before it. The source made the active and inactive calls.

Assays:
[1] = Chemical stability at pH 4.5 after 4 hrs; format: physicochemical; settings: buffer, read-out: Stability
In short: (§1)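 Compound at 0.01 mg/mL final in a 9:1 mix of aqueous buffer (pH 1.0, 4.5, 6.6 or 7.4) or simulated gastric fluid with acetonitrile, held at 37 °C in the autosampler. Injected every 4 h over 24 h onto C8 HPLC. Percent remaining from peak area at 304 nm, corrected by internal standard; products confirmed by LC/MS (-ESI).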

[2] = Chemical stability in simulated gastric fluid after 4 hrs; format: physicochemical; settings: read-out: Stability; in short: as §1
[3] = Chemical stability at pH 1 after 4 hrs; format: physicochemical; settings: buffer, read-out: Stability; in short: as §1
[4] = Chemical stability at pH 6.6 after 4 hrs; format: physicochemical; settings: buffer, read-out: Stability; in short: as §1
[5] = Chemical stability at pH 7.4 after 4 hrs; format: physicochemical; settings: buffer, read-out: Stability; in short: as §1
Glutamate NMDA receptor = test: Displacement of [3H]CGP-39653 from rat brain NMDA receptor
In short: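 Competitive displacement of [3H]CGP-39653 at the NMDA recognition site, using rat whole-brain membranes.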

[6] = Tmax in simulated intestinal fluid assessed as formation of benzoic acid [2-(8,9-dioxo-2,6-diaza-bicyclo[5.2.0]non-1(7)-en-2-yl)-ethyl]-hydroxy-phosphinoyloxymethyl ester; format: physicochemical; settings: simulated gi fluid
In short: (§2)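 Compound at a final 0.01 mg/mL in 9:1 pH 8.5 buffer or simulated intestinal fluid:acetonitrile, 37 °C. HPLC injections every 4 h over 24 h, with peak area at 304 nm corrected by internal standard and identities confirmed by LC/MS. Conversion kinetics fitted to a two-step first-order model to give rate constants, half-lives and Tmax of the hemiester.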

[7] = Tmax in pH 8.5 buffer assessed as formation of benzoic acid [2-(8,9-dioxo-2,6-diaza-bicyclo[5.2.0]non-1(7)-en-2-yl)-ethyl]-hydroxy-phosphinoyloxymethyl ester; format: physicochemical; in short: as §2
[8] = Half life in pH 8.5 buffer assessed as formation of perzinfotel; format: physicochemical; in short: as §2
Rattus norvegicus [9] = organism: Rattus norvegicus; test: Half life in Sprague-Dawley rat plasma assessed as formation of perzinfotel; format: ADME
In short: (§3)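 Dissolved at 0.05 mg/mL in rat plasma and incubated at 37 °C for 0–24 h. Samples quenched with acetonitrile and centrifuged; supernatant diluted and run on HPLC. Parent and conversion products quantified by peak area at 304 nm, corrected by internal standard, and confirmed by LC/MS. Kinetics fitted to a two-step first-order model.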

Rattus norvegicus [10] = organism: Rattus norvegicus; test: Tmax in Sprague-Dawley rat plasma assessed as formation of benzoic acid [2-(8,9-dioxo-2,6-diaza-bicyclo[5.2.0]non-1(7)-en-2-yl)-ethyl]-hydroxy-phosphinoyloxymethyl ester; format: ADME; settings: in vitro; in short: as §3
[11] = Half life in simulated intestinal fluid assessed as formation of perzinfotel; format: physicochemical; settings: simulated gi fluid; in short: as §2
Plasma [12] = test: Biodistribution in Sprague-Dawley rat plasma at 10 mg/kg, po after 0.167 hrs; settings: in vivo
Rattus norvegicus [13] = test: Antinociceptive activity in Sprague-Dawley rat assessed as reversal of PGE2-induced thermal hypersensitivity at 100 mg/kg after 0.5 hrs; format: functional, organism-based; set-up: dose 100 mg/kg
In short: (§4)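 Male Sprague-Dawley rats (200-250 g) fasted ~16 h and dosed orally in 2% Tween-80/0.5% methylcellulose (1 mL/kg) 0.5-48 h before intradermal PGE2 (0.1 mg in 50 µL). Tail-withdrawal latency was read 30 min later in water at 34-58 °C, with a 20 s cutoff. T10 from each rat's temperature-effect curve; within-subjects repeated-measures ANOVA, p < 0.05.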

Blood [14] = test: Biodistribution in Sprague-Dawley rat blood at 30 mg/kg, po after 0.5 hrs; format: ADME, organism-based; set-up: dose 30 mg/kg, route oral; settings: in vivo
In short: (§5)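 Male Sprague-Dawley rats given [14C]-labelled compound by oral gavage (parent at 30 mg/kg, prodrug at 10 mg/kg). Blood, plasma and brain taken at 0.167, 0.5, 1, 4, 8 and 24 h (n = 3 rats/time point). Total radioactivity measured in each matrix. Metabolite profiles from HPLC with in-line radioactivity detection.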

Blood [15] = test: Biodistribution in Sprague-Dawley rat blood at 10 mg/kg, po after 0.167 hrs; settings: in vivo
[16] = AUC (0 to last) in Sprague-Dawley rat at 30 mg/kg, po; settings: plasma
Plasma [17] = test: Biodistribution in Sprague-Dawley rat plasma at 30 mg/kg, po after 0.5 hrs; format: ADME, organism-based; set-up: dose 30 mg/kg, route oral; settings: in vivo; in short: as §5
[18] = Half life in Sprague-Dawley rat at 30 mg/kg, po; format: ADME, organism-based; set-up: dose 30 mg/kg, route oral; settings: in vivo
In short: (§6)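 Male Sprague-Dawley rats fasted about 16 h, then dosed by oral gavage at 30 mg/kg as a suspension in 2% Tween-80/0.5% methylcellulose in water. Plasma sampled at 0–6 h (n = 2–3 per time point) and stabilized with acetic acid and KF. Samples acidified, extracted into n-butanol, and analysed by LC-MS.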

[19] = target: T1, Glycine receptor subunit alpha-1 (Rattus norvegicus) (UniProt P07727); test: Displacement of [3H]glycine from rat brain strychnine sensitive glycine receptor at 100 uM
T1 sequence (whole entry): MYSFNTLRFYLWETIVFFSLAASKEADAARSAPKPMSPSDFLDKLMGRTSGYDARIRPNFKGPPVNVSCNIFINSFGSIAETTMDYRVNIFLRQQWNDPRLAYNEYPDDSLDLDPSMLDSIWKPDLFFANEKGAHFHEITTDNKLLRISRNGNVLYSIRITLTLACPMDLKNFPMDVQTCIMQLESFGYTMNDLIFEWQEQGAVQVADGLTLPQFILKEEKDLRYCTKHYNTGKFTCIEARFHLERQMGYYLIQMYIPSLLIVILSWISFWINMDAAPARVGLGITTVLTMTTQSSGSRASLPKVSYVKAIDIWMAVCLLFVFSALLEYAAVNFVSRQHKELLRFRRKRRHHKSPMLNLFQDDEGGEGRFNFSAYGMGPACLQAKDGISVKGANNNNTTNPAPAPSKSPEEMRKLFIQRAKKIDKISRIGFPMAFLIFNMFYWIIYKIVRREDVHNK
In short: (§7)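 Inhibition of radioligand binding at 100 µM. [3H]glycine with rat whole-brain membranes, [3H]kainate with rat frontal cortex membranes, and [3H]AMPA with rat forebrain membranes.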

[20] = AUC (0 to 4 hrs) in Sprague-Dawley rat at 30 mg/kg, po; format: ADME, organism-based; set-up: time < 4 hr, dose 30 mg/kg, route oral; settings: plasma
In short: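 Male Sprague-Dawley rats given a single oral gavage dose, suspended in 2% Tween-80/0.5% methylcellulose in sterile water at 1 mL/kg. Plasma sampled at 0, 0.25, 0.5, 1, 2, 4 and 6 h; n = 2 at 0, 2, 4, 6 h and n = 3 at 0.25, 0.5, 1 h. Samples were stabilized with acetic acid/KF, acidified, extracted into n-butanol and quantified by LC/MS.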

Rattus norvegicus [21] = organism: Rattus norvegicus; test: Antinociceptive activity in Sprague-Dawley rat assessed as reversal of PGE2-induced thermal hypersensitivity after 0.5 hrs; format: functional; in short: as §4
[22] = Tmax in Sprague-Dawley rat at 30 mg/kg, po; format: ADME, organism-based; set-up: dose 30 mg/kg, route oral; settings: in vivo; in short: as §6
[23] = Cmax in Sprague-Dawley rat at 30 mg/kg, po; format: ADME, organism-based; set-up: dose 30 mg/kg, route oral; settings: in vivo; in short: as §6
Brain [24] = test: Biodistribution in Sprague-Dawley rat brain at 30 mg/kg, po after 0.5 hrs; format: ADME, organism-based; set-up: dose 30 mg/kg, route oral; settings: in vivo; in short: as §5
Rattus norvegicus [25] = organism: Rattus norvegicus; test: Displacement of [3H]AMPA from AMPA receptor in rat forebrain membrane at 100 uM; format: cell membranes; in short: as §7
Brain [26] = test: Biodistribution in Sprague-Dawley rat brain at 30 mg/kg, po after 0.167 hrs; format: ADME, organism-based; set-up: dose 30 mg/kg, route oral; settings: in vivo; in short: as §5
Rattus norvegicus [27] = organism: Rattus norvegicus; test: Displacement of [3H]kainic acid from kainate receptor in rat frontal cortex at 100 uM; format: tissue-based; in short: as §7

- remaining at 4 h [1]: 100%
- remaining at 4 h [2]: 100%
- remaining at 4 h [3]: 100%
- remaining at 4 h [4]: 97.7%
- remaining at 4 h [5]: 94.1%
SMILES: CC(C)OC(=O)OCOP(=O)(CCN1CCCNc2c1c(=O)c2=O)OCOC(=O)OC(C)C

- IC50 (Glutamate NMDA receptor): 17 µM
- Tmax [6]: 14.48 h
- Tmax [7]: 9.14 h
- t1/2 [8]: > 24 h
- t1/2 (Rattus norvegicus [9]): 0.87 h
- Tmax (Rattus norvegicus [10]): 0.19 h
- t1/2 [11]: > 24 h
SMILES: O=C(OCOP(=O)(O)CCN1CCCNc2c1c(=O)c2=O)c1ccccc1

- Drug uptake (Plasma [12]): 88%
- IC50 (Glutamate NMDA receptor): 0.023 µM
- Drug uptake (Blood [14]): 98%
- Drug uptake (Blood [15]): 88%
- AUC(0-last) [16]: 342 ng·h/mL
- Drug uptake (Plasma [17]): 98%
- half-life [18]: 1.3 h
- Activity [19]: 33%
- AUC(0-t) at 4 h [20]: 342 ng·h/mL
- Tmax [22]: 0.5 h
- Cmax [23]: 218 ng/mL
- Activity (Brain [24]): 98%
- Activity (Rattus norvegicus [25]): 17%
- Drug uptake (Brain [26]): 88%
- Activity (Rattus norvegicus [27]): 6%
SMILES: O=c1c2c(c1=O)N(CCP(=O)(O)O)CCCN2 [PERZINFOTEL]
- Activity (Rattus norvegicus [13]): Active
- ED50 (Rattus norvegicus [21]): 35 mg/kg
